# Source: PMC3985958 (ACS Chemical Biology, 2014)
# Assays:
# MOLM-13 cells = assay: Apoptosis analysis Annexin-V/PI; settings: for viable cells: separated enantiomers, after 72 h
# MDM2 [1] = molecular target: MDM2 (Homo sapiens, UniProt Q00987); format: binding; settings: SAR summary, unsubstituted indole
# PBMCs = assay: Viability of freshly isolated PBMCs; format: cell-based, human; settings: 72 h, data not shown
# p53 = assay: Western blot analysis in MOLM-13 cells; format: cell-based, human; settings: 20 μM; 6, 12, 24 h
# MDM2 [2] = assay: Western blot analysis in MOLM-13 cells; format: cell-based, human; settings: 20 μM; 6, 12, 24 h
# MDM4 = assay: Western blot analysis in MOLM-13 cells; format: cell-based, human; settings: 20 μM; 6, 12, 24 h
# Summary of the method: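 MOLM-13 cells (wt p53) grown in RPMI 1640 with 10% heat-inactivated FBS, harvested in log phase. Treated with 20 µM test compound or left untreated, then lysed at 6, 12 and 24 h (1 × 10^6 cells). Equal protein run on 12% SDS-PAGE and electroblotted to PVDF. Loading checked by Ponceau S and β-actin. HRP secondaries with chemiluminescent detection.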
# caspase 3 and 7 = assay: CaspaseGlo 3/7 assay in MOLM-13 cells; format: cell-based, human; settings: 20 μM, 24 h, relative to untreated control
# primary AML blasts = assay: Apoptosis; format: cell-based, human; settings: 20 μM, 72 h
# Chain of MDM2 (Homo sapiens, UniProt Q00987) (Q00987 1-125): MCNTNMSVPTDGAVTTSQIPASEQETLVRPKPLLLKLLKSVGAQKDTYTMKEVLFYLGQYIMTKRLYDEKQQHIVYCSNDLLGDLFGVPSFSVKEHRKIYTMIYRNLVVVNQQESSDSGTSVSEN
compound,measurement,setting,value
"CCOC(=O)c1[nH]c2cc(Cl)ccc2c1C(C(=O)NC(C)(C)C)N(C=O)Cc1ccc(Cl)cc1 (single isomer, unassigned; (-)) [(−)-YH239-EE]",viable cells,MOLM-13 cells,51.5%
CC(=O)N(CC(C)C)C(C(=O)NCc1ccccc1)c1c[nH]c2ccccc12 (stereo not shown) [5a],activity (binding to MDM2) in words,MDM2 [1],inactive
CC(=O)N(Cc1ccccc1)C(C(=O)NCc1ccccc1)c1c[nH]c2ccccc12 (stereo not shown) [5b],activity (binding to MDM2) in words,MDM2 [1],inactive
"COc1ccc(C2=N[C@@H](c3ccc(Cl)cc3)[C@@H](c3ccc(Cl)cc3)N2C(=O)N2CCNC(=O)C2)c(OC(C)C)c1 [Nutlin-3, reference compound]",toxic effect on PBMCs (viability),PBMCs,higher toxic effect on PBMCs than (+)-YH239-EE
same,apoptotic effect in words,"MOLM-13 cells; 20 μM, 72 h",high induction of apoptosis
(+)-YH239-EE,induction of p53,p53,induction of p53 could be observed after 6 h
same,MDM2 levels,MDM2 [2],MDM2 levels raised after 12 h
same,level of MDM4,MDM4,no effect
same,activation of caspase 3 and 7,caspase 3 and 7,significant higher activation of caspase 3 and 7 after 24 h than (−)-YH239-EE and Nutlin-3
same,response of patient samples with lower blast (<45%) counts,primary AML blasts,no response
same,share of tested samples with increased induction of apoptosis,primary AML blasts; 8 primary patient samples,2/3
same,toxic effect on PBMCs (viability),PBMCs,less cytotoxic than Nutlin-3
same,viable cells,MOLM-13 cells,13.7%
